# Compound activity as filed in PubChem BioAssay.
# CAL PDZ FP-1 – inhibitors of human CAL PDZ peptide binding; Q9HD26; 330,000 compounds, 0.02% hits; AID 504414; inhibition, % at 20 µM; purified CAL PDZ, TMR-peptide fluorescence polarization, 1 h;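 active = highest replicate inhibition of at least 40%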;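 also: plate controls were DMSO neutral control wells for no effect and unlabeled competitor peptide control wells for full effect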
#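 System: tagged CAL PDZ domain. Schedule: 1 h room-temperature incubation prior to read. Signal: fluorescence polarization (mP). Measure: percent inhibition from loss of millipolarization.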
# ERp5 inh – ERp5 (human) disulfide isomerase inhibition. Q15084. ERp5 insulin aggregation, absorbance 650 nm, 90 min. inhibition, % at 9.99 µM. 350,000 compounds, 0.05% hits;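 active = mean replicate inhibition above about 25%, with every replicate also reaching it, limit read from the data, passing the limit was not always enough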
# ERAP1 inh – inhibitors of human ERAP1 aminopeptidase. recombinant ERAP1, Leu-AMC fluorescence, 60 min. inhibition, % at 10.7 µM. 340,000 compounds, 0.15% hits. AID 652197;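 active = mean replicate inhibition of at least 30%, or all replicates individually reaching that 30% level; inactive = mean below 30% and not every replicate reaching it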;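 also: 0% = neutral control wells and 100% = L-leucinethiol positive control wells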
# Rin1 Abl inh – inhibitors of human Rin1-Abl protein interaction. AID 588664. inhibition, % at 7.35 µM. TR-FRET Rin1/Abl binding, biochemical. 360,000 compounds, 0.4% hits; in the data active = inhibition above about 5%, passing the limit was not always enough
# CAL PDZ FP-2 – CAL PDZ (human) peptide binding inhibition; inhibition, % at 24.9 µM; purified CAL PDZ, TMR-peptide fluorescence polarization, 1 h; AID 602252; 300,000 compounds, 0.92% hits; Q9HD26;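 active = mean inhibition of at least 30% with at least half of replicates also reaching 30%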;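 also: 0% = DMSO neutral control and 100% = excess unlabeled competitor peptide PRC23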
# PDI inh – inhibitors of human protein disulfide isomerase. PDI insulin aggregation turbidity, A650, 90 min. P07237. inhibition, % at 10 µM. 350,000 compounds, 0.052% hits;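 active = mean inhibition across replicates of 30% or more, whatever share of single replicates reach that level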
# Target sequence (P07237 whole entry, looked up): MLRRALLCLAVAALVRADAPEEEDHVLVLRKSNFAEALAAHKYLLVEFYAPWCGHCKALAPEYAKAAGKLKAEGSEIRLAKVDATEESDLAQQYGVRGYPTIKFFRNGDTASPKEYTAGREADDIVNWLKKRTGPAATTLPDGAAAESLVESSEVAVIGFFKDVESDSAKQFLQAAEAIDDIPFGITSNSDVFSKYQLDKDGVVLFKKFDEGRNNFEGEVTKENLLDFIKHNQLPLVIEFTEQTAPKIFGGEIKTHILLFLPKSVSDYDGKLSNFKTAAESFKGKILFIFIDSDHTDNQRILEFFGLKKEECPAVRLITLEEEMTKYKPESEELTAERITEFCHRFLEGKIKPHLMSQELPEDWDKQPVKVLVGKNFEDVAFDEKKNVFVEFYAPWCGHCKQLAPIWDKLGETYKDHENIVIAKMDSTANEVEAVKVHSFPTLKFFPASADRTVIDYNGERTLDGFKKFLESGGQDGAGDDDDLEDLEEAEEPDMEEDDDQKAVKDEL
# Rin1-Abl confirm – Rin1-Abl interaction inhibition confirmation | 1,300 compounds, 49% hits | TR-FRET Rin1-Abl binding, purified proteins | inhibition, % at 7.35 µM | shares compounds with Rin1 Abl inh; in the data active = inhibition above about 6.5%
# GFP quench-1 – GFP fluorescence interference artifact; shares compounds with Rin1 Abl inh; inhibitors/quenchers counterscreen; inhibition, % at 6.75 µM; 1,300 compounds, 8.5% hits; in the data active = inhibition above about 6.5%;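 also: ABL1-eGFP fusion protein alone without its partner RIN1-SBP; 0% = protein with vehicle and 100% = wells lacking protein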
# GFP quench dose – GFP fluorescence interference dose response; shares compounds with Rin1 Abl inh; GFP fluorescence interference/quenching counterscreen; IC50, µM; 230 tested, under 10 active;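 also: ABL1-eGFP fusion protein alone without its RIN1 binding partner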
# GFP quench-2 – counter-screen for Rin1-Abl interaction inhibitors: GFP fluorescence quenching; shares compounds with Rin1 Abl inh; 25 tested, under 10 active; GFP fluorescence quenching counterscreen, biochemical; IC50, µM
# * hit, by the source's call; / = no result given. This is a sample that favours compounds with a hit; in the whole collection about 1.1% have one here. Unless noted, no rule for the calls is given here.
SMILES,CAL PDZ FP-1,ERp5 inh,ERAP1 inh,Rin1 Abl inh,CAL PDZ FP-2,PDI inh,Rin1-Abl confirm,GFP quench-1,others
C[C@@H]1CN([C@@H](C)CO)C(=O)Cc2cc(NC(=O)Nc3cccc4ccccc34)ccc2O[C@H]1CN(C)C(=O)Nc1ccc(C(F)(F)F)cc1,/,3,-2,/,/,/,/,/,
O=c1oc2ccccc2n1CCCCCn1c(=O)oc2ccccc21,-2,/,/,4.8*,-2,-9,-1,-1,
Cc1cccc(C(=O)N/N=C/c2ccccn2)c1,0,/,/,1,-4,-2,/,/,
O=C(COc1ccc(Cl)cc1Cl)N/N=C/c1cccnc1,-2,7,4,3,-4,4,/,/,
CC=Cc1ccc2n(c1=O)C[C@@H]1[C@@H](CO)[C@H](C(=O)N3CCc4ccccc4C3)N(C)[C@H]21 (mixture of isomers),/,0,-6,/,/,/,/,/,
COc1ccc(Cc2nc3ccc(C(=O)NCC4COCCO4)cc3o2)cc1 (centres undefined),-1,4,2,7.8*,4,2,-1,-1,
Cc1c(CC(=O)NCCCC(=O)O)c(=O)oc2cc3occ(-c4ccccc4)c3cc12,-6,4,-1,1,-6,-2,/,/,
C=C1C(=O)OC2/C=C(/C)CC/C=C(/C)CCC12 (centres undefined),/,1,0,/,/,/,/,/,
CCN(CC(=O)Nc1ccc(NC(C)=O)cc1)C(=O)c1ccc(Sc2nncn2C)c([N+](=O)[O-])c1,/,4,-2,9.7*,/,-4,0,0,
O=c1n(-c2ccccc2)c(=O)n2n1CC(COc1ccccc1)=C([C@H](O)c1ccccc1)[C@@H]2CO,/,3,2,/,/,/,/,/,
COc1ccccc1N=Nc1ccc(O)c2ncccc12,2,6,2,8.7*,18,-11,5,12*,
CCCCn1c(NC(=O)c2ccccc2)c(C#N)c2nc3ccccc3nc21,1,/,/,12*,-2,12,6,2,
O=C(NCCc1ccc(Cl)cc1)c1cccc(NC2=NC3CS(=O)(=O)CC3S2)c1 (centres undefined),0,-9,4,8.4*,/,/,8.0*,0,
O=C(c1ccccc1)N1CCN(c2ccc(NCc3ccc4c(c3)OCO4)cc2)CC1,0,-6,0,12*,/,/,12*,-1,
CC1=NN(c2ccccc2)C(=O)/C1=C/c1ccc(Cl)cc1,0,-1,3,12*,-4,6,0,2,
OC[C@@H]1CN(Cc2ccncc2)C[C@H](n2cnc3c(NC4CC4)ncnc32)O1,/,7,0,7,/,3,/,/,
CCOC(=O)c1ccc(NC(=O)COc2ccccc2CNCCO)cc1,-1,-1,-2,13*,5,1,23*,-1,GFP quench dose=>68
CN1C(=O)c2cc(NC(=O)c3ccc(C(F)(F)F)cc3)ccc2OC[C@@H]2O[C@@H](CC(=O)NCc3ccc4c(c3)OCO4)CC[C@@H]21,/,11,1,/,/,/,/,/,
CCC(c1nc2ccccc2c(=O)n1CCCn1ccnc1)N1C(=O)c2ccccc2C1=O (centres undefined),-3,/,/,15*,1,-5,21*,1,GFP quench dose=>67
C[C@@H]1CN([C@@H](C)CO)S(=O)(=O)c2ccc(-c3ccc(C(=O)N(C)C)cc3)cc2O[C@H]1CN(C)Cc1ccc2c(c1)OCO2,/,0,-1,/,/,/,/,/,
COc1ccccc1-c1ccc2c(c1)O[C@@H](CN(C)C(C)=O)[C@H](C)CN([C@@H](C)CO)S2(=O)=O,/,-8,2,/,/,/,/,/,
COc1cc(C(=O)Nc2ccc(S(=O)(=O)N3CCOCC3)cc2)c([N+](=O)[O-])cc1OC,0,1,5,11*,-6,-6,0,0,
CC1NC(=O)NC1CCCCC(=O)O (centres undefined),0,/,/,8.1*,-3,6,9.0*,0,
CC(=O)Nc1ccc(NC(=O)C(C)OC(=O)C2CCC2)cc1 (centres undefined),-1,0,1,1,-2,-2,/,/,
c1ccc(C(c2ccccc2)N2CCN(Cc3nc(-c4cnccn4)no3)CC2)cc1,-1,3,1,-2,-8,-8,/,/,
